The test system of data set [1] is Trypanosoma brucei brucei. The experiment in a line: Anti-parasitic activity against Trypanosoma brucei brucei TREU667 infected in mouse assessed as reduction in parasitemia at 50 mg/kg, bid administered via oral gavage on day 21 to 30 post infection measured on day 180 by microscopic method. Type of data set: functional, organism-based. The procedure, abridged: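 Groups of five mice are infected on day 0 with 1 × 10^4 parasites to give a chronic infection. From day 21, mice receive 50 mg/kg orally b.i.d. for 10 days (20 doses) in 200 μL of 60% Phosal 53 MCT/30% PEG400/10% EtOH; a vehicle-only group runs alongside. Tail blood slides are examined microscopically until 180 days postinfection. Three mice are sampled before dose 15 and at 1 and 6 h after.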

Data set [2] can be described thus: Drug level in mouse plasma at 5 mg/kg, ip administered as single dose measured at 1 hr post dose by liquid chromatography/tandem mass spectrometric analysis. Type of data set: ADME, organism-based. The procedure, abridged: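 Single ip dose of 5 mg/kg in 5% DMSO/7% Tween 80/3% EtOH in 0.9% saline, three mice per compound (six for one compound). At 1 h, plasma is separated by centrifugation and brain homogenized in acetonitrile. Both are quantified by LC-MS/MS, with brain corrected for 3% v/w blood. Brain/plasma ratio is reported as mean ± SEM.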

The nature of data set [3]: Cmax in mouse brain at 50 mg/kg, po administered as single dose via gavage by liquid chromatography/tandem mass spectrometric analysis. Type of data set: ADME, organism-based. Details: dose 50 mg/kg, route oral. The method, boiled down:
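Time course after a single 50 mg/kg oral dose in 5% DMSO/7% Tween 80/3% EtOH in 0.9% saline. Mice are sacrificed in groups of three at 1, 4, 8 and 24 h. Plasma is separated by centrifugation and brain homogenized in acetonitrile, both measured by LC-MS/MS. Brain values are corrected for 3% v/w blood. Lower limit of quantitation 0.010 μM. Values are means ± SEM.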

Data set [4] deals with Trypanosoma brucei rhodesiense. The data set is described as follows: Antiparasitic activity against Trypanosoma brucei rhodesiense STIB900 infected in Swiss-Webster mouse assessed as reduction in parasitemia at 50 mg/kg, po bid administered via gavage from day 2 to 5 post infection measured on day 60 by microscopic method. Type of data set: functional, organism-based. The procedure, abridged: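 Female Swiss-Webster (ND4 outbred) mice, 6–8 weeks old, five per group, are infected on day 0 with 1 × 10^4 parasites. Dosing is 50 mg/kg by oral gavage every 12 h on days 2–5 (eight doses) in 200 μL of 5% DMSO/7% Tween 80/3% EtOH in 0.9% saline. Tail blood is examined microscopically for 60 days, and mice become parasitemic are euthanized. Three mice are sampled before dose 7 and at 1 and 6 h after for plasma levels.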

Data set [5] in a line: AUC (0 to infinity) in mouse at 50 mg/kg, po administered as single dose via gavage as 7% Tween 80/3% EtOH/5% DMSO formulation by liquid chromatography/tandem mass spectrometric analysis. Type of data set: ADME, organism-based. The conditions noted are these: in vivo. On the set-up: dose 50 mg/kg, route oral, time infinity. The procedure, abridged:
(§1)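 Single oral gavage dose of 50 mg/kg to groups of three mice, vehicle as in the line. Tail blood of 40 μL is taken into heparinized capillaries at time points out to as much as 32 h. It is spotted on dried-blood cards and quantified by LC-MS/MS. Values are means ± SEM of three mice.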

Data set [6] is described as follows: Stability in mouse liver microsomes assessed as compound remaining at 1.5 uM in presence of NADPH measured after 60 mins by liquid chromatography/tandem mass spectrometric analysis. Type of data set: ADME, microsome. The conditions noted are these: read-out: Stability. The method, boiled down:
(§2)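 Pooled liver microsomes (0.5 mg/mL) are preincubated 5 min at 37 °C in 0.16 M KH2PO4 with 1 mM NADPH, then test compound is added at 1.5 μM. Aliquots are quenched with 4 volumes of acetonitrile at 0, 5, 10, 15, 30 and 60 min and analyzed by LC-MS/MS. Percent remaining at 5 or 60 min is given when t1/2 is outside the 5–60 min range. Controls: testosterone, dextromethorphan.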
In general terms: Liver microsomes are vesicles of endoplasmic reticulum, rich in cytochrome P450 enzymes.

A short description of data set [7]: Drug level in mouse plasma at 50 mg/kg, po administered as single dose via gavage measured at 1 hr post dose by liquid chromatography/tandem mass spectrometric analysis. Type of data set: ADME, organism-based. The procedure, abridged: (§3)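 Single 50 mg/kg oral dose in DMSO (5%), Tween 80 (7%), EtOH (3%) in 0.9% saline; groups of three mice killed at 1, 4, 8 and 24 h. Plasma separated by brief centrifugation; brain homogenised in acetonitrile; both assayed by LC-MS/MS, brain values corrected for 3% v/w blood content. Mean ± SEM of 3 mice; plasma LLQ 0.010 μM.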

A short description of data set [8]: Drug level in mouse plasma at 50 mg/kg, po administered as single dose via gavage measured at 24 hrs post dose by liquid chromatography/tandem mass spectrometric analysis. In kind it is ADME, organism-based. The method, boiled down: as §3
For another data set, the system named is Plasma. The experiment in a line: Drug level in Swiss-Webster mouse plasma infected with Trypanosoma brucei brucei TREU667 at 50 mg/kg, po bid administered via gavage for 10 days starting from 21 days post infection measured on day 7 prior to dose 15. In kind it is ADME, organism-based. The settings on record: in vivo. The method, boiled down:
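Groups of five mice given 1 × 10^4 T. b. brucei TREU667 on day 0; from day 21, 50 mg/kg oral gavage every 12 h for 10 d (20 doses) in 200 μL Phosal 53 MCT (60%), PEG400 (30%), EtOH (10%). Tail blood drawn from 3 mice before dose 15 and 1 and 6 h after it, spotted on cards, LC-MS/MS.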

In the next data set the test system is HepG2. The experiment in a line: Cytotoxicity against human HepG2 cells assessed as growth inhibition after 48 hrs by Alamar blue assay. Type of data set: cell-based. The settings on record: Homo sapiens, HepG2, 48 h. The procedure, abridged:
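CRL-8155 lymphoblasts or HepG2 hepatocellular carcinoma cells are exposed 48 h to serial compound dilutions in quadruplicate. Growth is read with Alamar Blue, and 50% and 90% inhibitory concentrations come from nonlinear regression. Quinacrine is the control.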
A general note: Alamar Blue is a resazurin reagent that responds to reducing activity.

Data set [9] in a line: Drug level in Swiss-Webster mouse plasma infected with Trypanosoma brucei brucei TREU667 at 50 mg/kg, po bid administered via gavage for 10 days starting from 21 days post infection measured at 1 hr post last dose. Type of data set: ADME, organism-based.
The nature of data set [10]: Selectivity index, ratio of EC50 for human HepG2 cells to EC50 for Trypanosoma brucei brucei BF427. Type of data set: toxicity. The conditions noted are these: read-out: Ratio EC50.
The nature of data set [11]: Drug level in mouse brain at 50 mg/kg, po administered as single dose via gavage measured at 8 hrs post dose by liquid chromatography/tandem mass spectrometric analysis. Type of data set: ADME, organism-based. The settings on record: read-out: Drug uptake. The procedure, abridged:
as §3

Data set [12] is described as follows: Drug level in mouse brain at 50 mg/kg, po administered as single dose via gavage measured at 1 hr post dose by liquid chromatography/tandem mass spectrometric analysis. In kind it is ADME, organism-based. The conditions noted are these: read-out: Drug uptake. The procedure, abridged:
as §3

Data set [13] is described as follows: Stability in human liver microsomes assessed as compound remaining at 1.5 uM in presence of NADPH measured after 60 mins by liquid chromatography/tandem mass spectrometric analysis. In kind it is ADME, microsome. The conditions noted are these: read-out: Stability. The method, boiled down: as §2
Data set [14] can be described thus: Drug level in mouse plasma at 50 mg/kg, po administered as single dose via gavage measured at 4 hrs post dose by liquid chromatography/tandem mass spectrometric analysis. In kind it is ADME, organism-based. The method, boiled down:
as §3

The test system of data set [15] is Trypanosoma brucei brucei. The data set is described as follows: Antitrypanosomal activity against Trypanosoma brucei brucei BF427 assessed as growth inhibition measured after 48 hrs by Alamar blue assay. Type of data set: functional. The conditions noted are these: BF427, 48 h. The procedure, abridged: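 Bloodstream-form parasites in HMI-9 medium are exposed to serial compound dilutions in triplicate. Viability is read with Alamar Blue at 48 h. EC50 and EC90 come from nonlinear regression. Pentamidine isethionate is the control.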

The nature of data set [16]: AUC (0 to infinity) in mouse at 50 mg/kg, po administered as single dose via gavage as 60% phosal 53 MCT/30% PEG400/10% EtOH formulation by liquid chromatography/tandem mass spectrometric analysis. In kind it is ADME, organism-based. Details: dose 50 mg/kg, time infinity, route oral. The conditions noted are these: in vivo. The method, boiled down:
as §1

pEC50: −log10 of the molar value. Activity calls are given as the source filed them. The rule behind the calls is not given here.

This is an account of results in ChEMBL document CHEMBL3992510, “Urea Derivatives of 2-Aryl-benzothiazol-5-amines: A New Class of Potential Drugs for Human African Trypanosomiasis” (J Med Chem, 2017).

By Cmax is commonly meant the maximum level reached in the sampled fluid or tissue. As a reminder, the AUC(0-inf) is total exposure, with the tail of the curve extrapolated. A higher AUC(0-inf) goes with high exposure. Usually pEC50 stands for the negative decadic logarithm of the EC50, by convention in mol/L. What is called EC90 is the concentration at which the effect reaches the 90% level.

For the compound `O=C(Nc1ccc2sc(-c3ccc(F)c(F)c3)nc2c1)N1CC[C@H](F)C1`, the result in data set [1] and in [4] was Active. In addition, the concentration at 1 h in data set [2] amounted to 2.27 µM; in data set [7], 27.1 µM; in [9], 23.1 µM; in data set [12], 38.2 µM. Besides, in [3], the peak concentration (Cmax) turned out to be 54.8 µM. Moreover, the AUC(0-inf) in [5] was 220 to 221 µM·h; in data set [16] it was 245 µM·h. For the same compound, the remaining at 1 h, 1.5 µM in [6] was 73%; in [13], 53%. Also, the concentration at 24 h in [8] turned out to be 0.01 µM. The concentration with Plasma amounted to 15.8 µM. For the same compound, the pEC50 is less than 4.30 in the data set with HepG2 and 7.46 in data set [15]. Besides, in [10], the selectivity ratio was more than 1440. Moreover, in data set [11], the concentration at 8 h is 48.1 µM. In data set [14], this compound showed a concentration at 4 h of 10.2 µM. The EC90 in [15] stood at 0.0548 µM.
